Data set [1] concerns T47D. In words: Cytotoxicity against human T47D cells at 50 ug/ml after 48 hrs by MTS assay relative to control. The data set is classed as functional. The method, boiled down:
(§1)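 Single-concentration screen at 50 μg/mL against T-47D and K562 cells, activity expressed relative to a vehicle control set at 100. Means ± SDs from triplicated experiments.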

Data set [2] has as its system K562. In words: Cytotoxicity against human K562 cells at 50 ug/ml after 48 hrs by MTS assay relative to control. The class given is functional. The gist of the method: as §1
On the technique in general: Tetrazolium assays rely on reduction of a dye to a coloured formazan, in cell work by metabolically active cells.

Data set [3] has as its system MDA-MB-231. In words: Cytotoxicity against human MDA-MB-231 cells after 48 hrs by MTS assay. The class given is functional. The gist of the method:
(§2)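 MTS assay on cancer cell lines and nontumor NIH3T3 cells. MTS50 is the concentration giving 50% reduction of MTS signal versus control. Dose-response tests run in triplicate over three independent experiments, means ± SDs against vehicle control.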

In data set [4] the test system is MDA-MB-231. Description: Induction of morphological changes in human MDA-MB-231 cells at 50 ug/ml. The data set is classed as functional, cell-based.
Data set [5] is described as follows: Down regulation of CCL5 gene expression in human KYSE-150 cells at 8.5 ug/ml after 48 hrs. The data set is classed as functional, cell-based. The gist of the method:
(§3)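 KYSE150 esophageal cancer cells treated with 8.5 μg/mL for 48 h alongside a vehicle control. Total RNA extracted and gene expression change expressed as percent change in detection signal versus control.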

Data set [6] has as its system Mus musculus. Description: Toxicity in human Hep3B cells xenografted athymic nude mouse assessed as changes in histological appearance of vital organs at 10 mg/kg, ip qd for 8 days by ematoxylin and eosin staining. Further details: dose 10 mg/kg, route intraperitoneal. The class given is organism-based, Hep 3B2. The conditions noted are these: in vivo, 192 h. The method, boiled down: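 Human Hep3B hepatocellular carcinoma cells grown as subcutaneous xenografts in athymic nude mice, five per group, given daily intraperitoneal injection at 10 mg/kg/day alongside vehicle controls. After 8 days of treatment, vital organs were collected, stained with hematoxylin and eosin, and examined for tissue damage at the histological level.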
(A xenograft is tissue or cells of one species grown in another, often human tumour cells in immunodeficient mice.)

Data set [7] is described as follows: Up-regulation of CLGN gene expression in human KYSE-150 cells at 8.5 ug/ml after 48 hrs. The class given is functional, cell-based. The gist of the method:
as §3

In data set [8] the test system is Hep 3B2. Description: Antitumor activity against human Hep3B cells xenografted in athymic nude mouse assessed as disappearance of tumor at 10 mg/kg, ip qd for 8 days. The arrangement: dose 10 mg/kg. The settings on record: in the assay text read “for 9 days” for “for 8 days”. The data set is classed as functional, organism-based. The gist of the method:
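Subcutaneous Hep3B hepatocellular carcinoma xenografts in athymic nude mice, five per group, vehicle control group. Dosing 10 mg/kg/day by daily intraperitoneal injection, 9 days. Tumor volume (mm3) followed, given as mean + SD, Student's t test. Vital organs examined by hematoxylin and eosin histology.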

Data set [9] in a line: Cytotoxicity against mouse NIH/3T3 cells after 48 hrs by MTS assay. The data set is classed as cell-based, NIH3T3. The settings on record: read-out: MTS50. The method, boiled down:
as §2

For data set [10], the system named is A549. Description: Cytotoxicity against human A549 cells after 48 hrs by MTS assay. The class given is functional. The gist of the method: as §2
For data set [11], the system named is Hs-578T. Description: Induction of morphological changes in human Hs578T cells at 50 ug/ml. The data set is classed as functional, cell-based.
The test system of data set [12] is T47D. In words: Ratio of CDDP IC50 to compound IC50 for human T47D cells. The class given is functional.
Data set [13] in a line: Cytotoxicity against human Hep3B cells after 48 hrs by MTS assay. The data set is classed as functional, Hep 3B2. The method, boiled down: as §2
For data set [14], the system named is SK-HEP1. Description: Cytotoxicity against human SKHEP1 cells after 48 hrs by MTS assay. The data set is classed as functional. The method, boiled down:
as §2

The test system of data set [15] is K562. Description: Inhibition of colony formation in human K562 cells at 50 ug/ml after 24 hrs by anchorage-dependent clonogenicity assay. The class given is functional, cell-based. The method, boiled down:
(§4)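 Anchorage-dependent clonogenicity assay on K562 and T47D cells. Treatment at 50 μg/mL for 24 h, then colony formation scored as percent inhibition versus vehicle control.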

The test system of data set [16] is T47D. In words: Inhibition of colony formation in human T47D cells at 50 ug/ml after 24 hrs by anchorage-dependent clonogenicity assay. The class given is functional, cell-based. The gist of the method:
as §4

Data set [17] has as its system T47D. In words: Induction of morphological changes in human T47D cells at 50 ug/ml. The data set is classed as functional, cell-based.
Data set [18] relates to Hs-578T. Description: Cytotoxicity against human Hs578T cells after 48 hrs by MTS assay. The data set is classed as functional. The gist of the method:
as §2

Data set [19] concerns Mus musculus. Description: Toxicity in human Hep3B cells xenografted athymic nude mouse assessed as mortality at 10 mg/kg, ip qd for 8 days. Further details: dose 10 mg/kg, route intraperitoneal. The conditions noted are these: in vivo, 192 h. The data set is classed as organism-based, Hep 3B2. The gist of the method: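 Athymic nude mice bearing subcutaneous human Hep3B hepatocellular carcinoma xenografts, five per group, received 10 mg/kg/day intraperitoneally once daily, with a vehicle-treated control group. Deaths were recorded over the treatment period.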

Data set [20] relates to T47D. In words: Cytotoxicity against human T47D cells after 48 hrs by MTS assay. The class given is functional. The gist of the method: as §2
The nature of data set [21]: Solubility of the compound in physiological saline. The data set is classed as physicochemical. The settings on record: buffer.
Data set [22] has as its system SAOS-2. In words: Cytotoxicity against human Saos2 cells after 48 hrs by MTS assay. The class given is functional. The gist of the method: as §2
For data set [23], the system named is K562. Description: Cytotoxicity against human K562 cells after 48 hrs by MTS assay. The class given is functional. The gist of the method: as §2

Values after ≈ are worked out from the molar mass of the structure shown. Active and inactive are the calls of the source. No cut-off for these calls is given here.

For `Cc1ccc2cccc(OCCN3CCCCC3)c2n1`, the Activity in data set [1] is listed as 69.2%; in [2], 27.43%.
The corresponding values for `N#Cc1ccc2cccc(O)c2n1` are 72.92% and 23.08%.
Consider `Oc1cccc2cccnc12` [OXYQUINOLINE], for which the Activity is recorded as 52.6% in [1] and 26.66% in data set [2].
With `Cc1ccc2cccc(O)c2n1` [8-HYDROXY QUINALDINE], the Activity in data set [1] is recorded as 46.54%; in [2], 34.46%.
For the compound `O=Cc1ccc2cccc(O)c2n1`, the MTS50 was 12.5 µg/mL in data set [3]; above 50 µg/mL in data set [10]; 6.25 µg/mL in data set [13]; 12.5 µg/mL in data set [14]; 12.5 µg/mL in data set [18]; 12.5 µg/mL in data set [20]. The MTS50 in [22] and in data set [23] was 12.5 µg/mL in each case. Besides, the result in [4], in [8], in data set [11] and in data set [17] was Active. Moreover, the Activity in data set [5] was 53.4%; in data set [6], “Non-toxic”; in data set [7], 65.4%; in [1], 8.37%; in data set [19], “Non-toxic”; in data set [2], 7%. Also, the CC50 at 48 h in data set [9] worked out at 7 µg/mL (≈ 40.4 µM). Besides, in [12], the “Ratio IC50” value stood at 4. Besides, the inhibition entry in data set [15] and in [16] was “Dose-dependent effect” each time. In addition, the solubility result in data set [21] is “Insoluble”.
On to `CCOc1cccc2ccc(C)nc12`, for which the Activity in [1] is listed as 63.43%; in data set [2] it was 21.38%.
Turning to `COc1cccc2ccc(C)nc12`, the Activity was found to be 37.92% in data set [1] and 27.15% in data set [2].

(Values after ChEMBL document CHEMBL2321796, “Synthesis of 8-hydroxyquinoline derivatives as novel antitumor agents” (ACS Med Chem Lett, 2013).)
